From ChEMBL document CHEMBL1145361, “3-Amino-1-alkyl-cyclopentane carboxamides as small molecule antagonists of the human and murine CC chemokine receptor 2” (Bioorg Med Chem Lett, 2007)

Biological target: C-C chemokine receptor type 2 (Mus musculus, UniProt P51683)
Test: Displacement of [125I]MCP1 from mouse CCR2 receptor expressed in CHO cells
Type: cell-based
Details: not given

Sequence of C-C chemokine receptor type 2 (Mus musculus, UniProt P51683) (P51683 whole entry): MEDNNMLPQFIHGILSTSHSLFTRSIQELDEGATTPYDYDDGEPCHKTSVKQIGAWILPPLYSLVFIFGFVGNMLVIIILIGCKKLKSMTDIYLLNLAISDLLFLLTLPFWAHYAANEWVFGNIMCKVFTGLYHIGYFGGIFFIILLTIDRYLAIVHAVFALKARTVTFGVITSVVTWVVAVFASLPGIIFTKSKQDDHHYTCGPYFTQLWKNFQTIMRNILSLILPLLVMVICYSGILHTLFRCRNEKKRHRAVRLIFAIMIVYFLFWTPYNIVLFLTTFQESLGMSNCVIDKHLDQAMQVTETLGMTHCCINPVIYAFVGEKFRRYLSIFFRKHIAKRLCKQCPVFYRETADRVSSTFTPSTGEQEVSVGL

IC50 | SMILES
65.5 nM | CSC[C@]1(C(=O)NCc2cc(C(F)(F)F)cc(C(F)(F)F)c2)CC[C@@H](N2CC[C@]3(C=Cc4ccccc43)[C@@H](C)C2)C1
126 nM | C[C@H]1CN([C@@H]2CC[C@](C)(C(=O)NCc3cc(C(F)(F)F)cc(C(F)(F)F)c3)C2)CC[C@]12C=Cc1ccccc12
3.5 nM | CCC1(C(=O)NCc2cc(F)cc(C(F)(F)F)c2)CCC(N2CC[C@]3(C=Cc4ccccc43)[C@@H](C)C2)C1 (some centres not stated)
559 nM | C[C@H]1CN(C2CCC(CC3CCC3)(C(=O)NCc3cc(F)cc(C(F)(F)F)c3)C2)CC[C@]12C=Cc1ccccc12 (single isomer, unassigned; diastereomer 3)
128 nM | CCCCCCC1(C(=O)NCc2cc(F)cc(C(F)(F)F)c2)CCC(N2CC[C@]3(C=Cc4ccccc43)[C@@H](C)C2)C1 (some centres not stated)
15 nM | C[C@H]1CN(C2CCC(CC3CC3)(C(=O)NCc3cc(F)cc(C(F)(F)F)c3)C2)CC[C@]12C=Cc1ccccc12 (some centres not stated)
44.3 nM | CCC[C@]1(C(=O)NCc2cc(C(F)(F)F)cc(C(F)(F)F)c2)CC[C@@H](N2CC[C@]3(C=Cc4ccccc43)[C@@H](C)C2)C1
8 nM | C[C@H]1CN([C@@H]2CC[C@@](C(=O)NCc3cc(F)cc(C(F)(F)F)c3)(C3CC3)C2)CC[C@]12C=Cc1ccccc12
93 nM | COCC1(C(=O)NCc2cc(C(F)(F)F)cc(C(F)(F)F)c2)CCC(N2CC[C@]3(C=Cc4ccccc43)[C@@H](C)C2)C1 (some centres not stated)
17.5 nM | CCC1(C(=O)NCc2cc(C(F)(F)F)cc(C(F)(F)F)c2)CCC(N2CC[C@]3(C=Cc4ccccc43)[C@@H](C)C2)C1 (some centres not stated)
193 nM | CS[C@]1(C(=O)NCc2cc(F)cc(C(F)(F)F)c2)CC[C@@H](N2CC[C@]3(C=Cc4ccccc43)[C@@H](C)C2)C1
28 nM | C[C@H]1CN(C2CCC(CC3CCC3)(C(=O)NCc3cc(F)cc(C(F)(F)F)c3)C2)CC[C@]12C=Cc1ccccc12 (some centres not stated)
5 nM | CC(C)[C@]1(C(=O)NCc2cc(F)cc(C(F)(F)F)c2)CC[C@@H](N2CC[C@]3(C=Cc4ccccc43)[C@@H](C)C2)C1
17 nM | CCCC1(C(=O)NCc2cc(F)cc(C(F)(F)F)c2)CCC(N2CC[C@]3(C=Cc4ccccc43)[C@@H](C)C2)C1 (some centres not stated)

Biological target: C-C chemokine receptor type 2 (Homo sapiens, UniProt P41597, I40L)
Test: Displacement of [125I]MCP1 from human CCR2 I40L mutant expressed in CHO cells
Type: cell-based
Details: not given
Procedure, shortened: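 Radioligand competition was run at room temperature for 45 min in 50 mM Hepes, 5 mM MgCl2, 1 mM CaCl2, pH 7.4, with 0.5% BSA and protease inhibitors. The reaction was stopped by filtration through GF/B filters presoaked in 0.10% polyethyleneimine to separate bound from free ligand.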

Sequence of C-C chemokine receptor type 2 (Homo sapiens, UniProt P41597, I40L) (P41597 whole entry I40L): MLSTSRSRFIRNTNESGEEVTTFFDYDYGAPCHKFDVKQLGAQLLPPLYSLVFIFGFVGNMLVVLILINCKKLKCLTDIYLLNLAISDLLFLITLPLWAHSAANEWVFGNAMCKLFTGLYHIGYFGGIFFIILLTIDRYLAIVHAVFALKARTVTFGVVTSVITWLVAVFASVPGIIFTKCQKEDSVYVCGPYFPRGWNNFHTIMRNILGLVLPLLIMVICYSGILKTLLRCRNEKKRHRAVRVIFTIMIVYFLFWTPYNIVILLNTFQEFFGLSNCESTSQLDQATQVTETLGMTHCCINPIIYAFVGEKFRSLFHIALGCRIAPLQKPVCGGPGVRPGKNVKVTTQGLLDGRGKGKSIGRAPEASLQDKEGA

IC50 | SMILES
13 nM | CSC[C@]1(C(=O)NCc2cc(C(F)(F)F)cc(C(F)(F)F)c2)CC[C@@H](N2CC[C@]3(C=Cc4ccccc43)[C@@H](C)C2)C1
9 nM | C[C@H]1CN([C@@H]2CC[C@](C)(C(=O)NCc3cc(C(F)(F)F)cc(C(F)(F)F)c3)C2)CC[C@]12C=Cc1ccccc12
3.3 nM | CCC1(C(=O)NCc2cc(F)cc(C(F)(F)F)c2)CCC(N2CC[C@]3(C=Cc4ccccc43)[C@@H](C)C2)C1 (some centres not stated)
135 nM | C[C@H]1CN(C2CCC(CC3CCC3)(C(=O)NCc3cc(F)cc(C(F)(F)F)c3)C2)CC[C@]12C=Cc1ccccc12 (single isomer, unassigned; diastereomer 3)
27 nM | CCCCCCC1(C(=O)NCc2cc(F)cc(C(F)(F)F)c2)CCC(N2CC[C@]3(C=Cc4ccccc43)[C@@H](C)C2)C1 (some centres not stated)
5.5 nM | C[C@H]1CN(C2CCC(CC3CC3)(C(=O)NCc3cc(F)cc(C(F)(F)F)c3)C2)CC[C@]12C=Cc1ccccc12 (some centres not stated)
16 nM | CCC[C@]1(C(=O)NCc2cc(C(F)(F)F)cc(C(F)(F)F)c2)CC[C@@H](N2CC[C@]3(C=Cc4ccccc43)[C@@H](C)C2)C1
1.9 nM | C[C@H]1CN([C@@H]2CC[C@@](C(=O)NCc3cc(F)cc(C(F)(F)F)c3)(C3CC3)C2)CC[C@]12C=Cc1ccccc12
15.5 nM | COCC1(C(=O)NCc2cc(C(F)(F)F)cc(C(F)(F)F)c2)CCC(N2CC[C@]3(C=Cc4ccccc43)[C@@H](C)C2)C1 (some centres not stated)
10 nM | CCC1(C(=O)NCc2cc(C(F)(F)F)cc(C(F)(F)F)c2)CCC(N2CC[C@]3(C=Cc4ccccc43)[C@@H](C)C2)C1 (some centres not stated)
67 nM | CS[C@]1(C(=O)NCc2cc(F)cc(C(F)(F)F)c2)CC[C@@H](N2CC[C@]3(C=Cc4ccccc43)[C@@H](C)C2)C1
6.3 nM | C[C@H]1CN(C2CCC(CC3CCC3)(C(=O)NCc3cc(F)cc(C(F)(F)F)c3)C2)CC[C@]12C=Cc1ccccc12 (some centres not stated)
3.1 nM | CC(C)[C@]1(C(=O)NCc2cc(F)cc(C(F)(F)F)c2)CC[C@@H](N2CC[C@]3(C=Cc4ccccc43)[C@@H](C)C2)C1
5 nM | CCCC1(C(=O)NCc2cc(F)cc(C(F)(F)F)c2)CCC(N2CC[C@]3(C=Cc4ccccc43)[C@@H](C)C2)C1 (some centres not stated)

Biological target: C-C chemokine receptor type 2 (Homo sapiens, UniProt P41597)
Test: Inhibition of Ca2+ flux in human monocytes
Type: functional, cell-based
Details: not given

Sequence of C-C chemokine receptor type 2 (Homo sapiens, UniProt P41597) (P41597 whole entry): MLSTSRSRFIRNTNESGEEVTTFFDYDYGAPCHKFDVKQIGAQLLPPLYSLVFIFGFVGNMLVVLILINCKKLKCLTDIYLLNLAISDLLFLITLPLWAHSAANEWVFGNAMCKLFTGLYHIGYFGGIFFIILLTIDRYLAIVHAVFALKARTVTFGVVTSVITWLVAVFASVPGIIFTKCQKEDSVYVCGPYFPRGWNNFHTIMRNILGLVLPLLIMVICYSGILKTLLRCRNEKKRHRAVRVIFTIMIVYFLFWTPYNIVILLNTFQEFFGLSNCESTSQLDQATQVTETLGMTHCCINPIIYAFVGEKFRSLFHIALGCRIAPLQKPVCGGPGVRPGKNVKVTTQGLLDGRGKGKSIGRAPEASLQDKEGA

IC50 | SMILES
0.63 nM | C[C@H]1CN([C@@H]2CC[C@@](C(=O)NCc3cc(F)cc(C(F)(F)F)c3)(C3CC3)C2)CC[C@]12C=Cc1ccccc12
0.71 nM | CC(C)[C@]1(C(=O)NCc2cc(F)cc(C(F)(F)F)c2)CC[C@@H](N2CC[C@]3(C=Cc4ccccc43)[C@@H](C)C2)C1

Test system: not listed separately
Test: Clearance in Sprague-Dawley rat at 1 mg/kg, iv
Type: ADME, organism-based
Parameters: dose 1 mg/kg, route intravenous
Details: in vivo
Procedure, shortened: (§1)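 Male Sprague–Dawley rats were dosed intravenously at 1.0 mg/kg and orally at 3.0 mg/kg. Clearance, volume of distribution, t1/2, Cmax, Tmax, oral bioavailability (F%) and AUC were determined, with oral AUC normalized.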

clearance | SMILES
19.4 mL/min/kg | CC(C)[C@]1(C(=O)NCc2cc(F)cc(C(F)(F)F)c2)CC[C@@H](N2CC[C@]3(C=Cc4ccccc43)[C@@H](C)C2)C1

Test system: not listed separately
Test: Volume of distribution in Sprague-Dawley rat at 1 mg/kg, iv
Type: ADME, organism-based
Parameters: dose 1 mg/kg, route intravenous
Details: in vivo, read-out: Vdss
Procedure, shortened: as §1

Vd | SMILES
2.99 L/kg | CC(C)[C@]1(C(=O)NCc2cc(F)cc(C(F)(F)F)c2)CC[C@@H](N2CC[C@]3(C=Cc4ccccc43)[C@@H](C)C2)C1

Test system: not listed separately
Test: Half life in Sprague-Dawley rat at 1 mg/kg, iv
Type: ADME, organism-based
Parameters: dose 1 mg/kg, route intravenous
Details: in vivo
Procedure, shortened: as §1

half-life | SMILES
2.5 h | CC(C)[C@]1(C(=O)NCc2cc(F)cc(C(F)(F)F)c2)CC[C@@H](N2CC[C@]3(C=Cc4ccccc43)[C@@H](C)C2)C1

Test system: not listed separately
Test: Half life in Sprague-Dawley rat at 3 mg/kg, po
Type: ADME, organism-based
Parameters: dose 3 mg/kg, route oral
Details: in vivo
Procedure, shortened: as §1

half-life | SMILES
2 h | CC(C)[C@]1(C(=O)NCc2cc(F)cc(C(F)(F)F)c2)CC[C@@H](N2CC[C@]3(C=Cc4ccccc43)[C@@H](C)C2)C1

Test system: not listed separately
Test: Cmax in Sprague-Dawley rat at 3 mg/kg, po
Type: ADME, organism-based
Parameters: dose 3 mg/kg, route oral
Details: in vivo
Procedure, shortened: as §1

Cmax | SMILES
414 nM | CC(C)[C@]1(C(=O)NCc2cc(F)cc(C(F)(F)F)c2)CC[C@@H](N2CC[C@]3(C=Cc4ccccc43)[C@@H](C)C2)C1

Test system: not listed separately
Test: Tmax in Sprague-Dawley rat at 3 mg/kg, po
Type: ADME, organism-based
Parameters: dose 3 mg/kg, route oral
Details: in vivo
Procedure, shortened: as §1

Tmax | SMILES
0.83 h | CC(C)[C@]1(C(=O)NCc2cc(F)cc(C(F)(F)F)c2)CC[C@@H](N2CC[C@]3(C=Cc4ccccc43)[C@@H](C)C2)C1

Test system: not listed separately
Test: Bioavailability in Sprague-Dawley rat at 3 mg/kg, po
Type: ADME, organism-based
Details: in vivo
Procedure, shortened: as §1

bioavailability | SMILES
32% | CC(C)[C@]1(C(=O)NCc2cc(F)cc(C(F)(F)F)c2)CC[C@@H](N2CC[C@]3(C=Cc4ccccc43)[C@@H](C)C2)C1
